# Source: PubChem BioAssay AID775 (SRMLSC, 2007)
# Screen size: about 130,000 compounds; about 900 (0.69%) were called active. The sample holds actives, similar compounds and a random draw of the others, so the mix is not that of the screen. Unmarked numbers belong to inactive results.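 Rule for the calls: active = inhibition above a set limit, placed 3 SD over the median of all compounds (cut at about 26% in these data); inactive = the rest.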
# Assay: rescue of nicotinamide-shortened yeast lifespan – S. cerevisiae, OD615, primary screen (AID 775);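 note: 0% = nicotinamide-treated wells and 100% = cells grown without nicotinamide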
# Conditions: S. cerevisiae growth with nicotinamide, at 10 µM, hits give high values, deaD strain in restrictive glucose medium
# Procedure, shortened: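 Material: Modified budding yeast, DeaD strain | Medium: Restrictive glucose medium | Probe or stimulus: 1.5 mM nicotinamide | Dosing: Single dose 10 µM compound, 0.25% DMSO | Times: 48 h at 30 °C | Technique: OD615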
row,Structure (SMILES),inhibition of the nicotinamide effect
1,COc1cc(C(=O)Nc2cc(C(F)(F)F)ccc2N2CCOCC2)ccc1O,-3.94%
2,Cc1cc(O)ccc1NC1=CC(=O)CC(C)(C)C1,11.5%
3,Oc1ccc(Cl)cc1/C=N/c1nc2ccccc2[nH]1,6.53%
4,O=C(CN1C2=NCCN2c2ccccc21)c1cccs1,0.42%
5,Cc1cccc(NC(=S)Nc2ccc3cn[nH]c3c2)c1,3.23%
6,Cc1cc(Cl)ccc1OCCCC(=O)NCc1ccncc1,1.85%
7,O=C1Cc2ccccc2Sc2ccc(Cl)cc21,38.7% (active)
8,Cn1c(=O)c(Sc2ccc(Cl)cc2)c(O)c2ccccc21,29.7% (active)
9,O=C(N/N=C/c1coc2ccccc2c1=O)c1cc2ccccc2o1,19.2%
10,CCC1=NN(C(=O)Cc2ccc([N+](=O)[O-])cc2)C(O)(c2ccc(Br)cc2)C1 (configuration not stated),3.83%
11,CN(C)C(CNC(=O)c1ccc(S(=O)(=O)NCc2ccco2)cc1)c1ccccc1 (configuration not stated),3.63%
12,CCOc1ncccc1C(=O)N(C)CC(=O)Nc1ccc(F)cc1,0.31%
13,CC(C)(C)c1ccc(C(=O)CSc2ncn[nH]2)cc1,-10.2%
14,CCN1CCN(C(c2cccnc2)c2cc(Cl)c3cccnc3c2O)CC1 (configuration not stated),30.4% (active)
15,CCCc1nc2c(c(=O)c3ccccc3n2C)c(=O)n1C1CCCCCC1,47.5% (active)
16,C/C(=N/NC(=O)CSc1ccccn1)c1ccc([N+](=O)[O-])cc1,1.62%
17,C/C(=N\c1nc2ccccc2n1C)c1cc(Cl)ccc1O,-13.3%
18,CC1CC(C)CN(S(=O)(=O)c2cccc(C(=O)N3C(=O)c4cccc(N)c4C3=O)c2)C1 (configuration not stated),86.5% (active)
19,O=C(NC(CC(=O)N1CCN(c2ccccc2)CC1)c1ccccc1)c1ccccc1Cl (configuration not stated),35.4% (active)
20,CC(=C1C(=O)c2ccccc2C1=O)N1CCN(c2ccccn2)CC1,54.4% (active)
21,O=C(O)c1cccc2c1C(=O)N(C1CCCCC1)C2,63.7% (active)
22,CCCCN(CC)C(=O)c1ccc2c(c1)OCO2,-2.79%
23,CCOc1ccc2nc(C(=O)N3CCCC(C)C3)sc2c1 (configuration not stated),-4.7%
24,CCCCN(C)c1ccc([N+](=O)[O-])cc1,0.62%
25,S=C(Nc1cccc(Cl)c1)Nc1ccc2cn[nH]c2c1,32.1% (active)

row,Structure (SMILES),inhibition of the nicotinamide effect
1,CCOC(=O)C(C)Sc1nc2ccccc2c(=O)n1CC1CCCCC1 (configuration not stated),8.34%
2,CC1(c2ccccc2)CC(C)(C)N(C(=O)c2cc([N+](=O)[O-])cc([N+](=O)[O-])c2)c2ccccc21 (configuration not stated),-0.09%
3,Cc1ccc(C)c2[nH]c(=O)c(CCNC(=O)c3cccs3)cc12,-0.37%
4,CC(=O)c1cc(C#N)c(SCC(=O)C(C)(C)C)nc1C,-19%
5,CC(C)(C)OC(=O)N/N=C/c1ccc(C(=O)O)cc1,-2.34%
6,Cc1ccc2nc(-c3cccnc3)c(NC3CCCC3)n2c1,-2.42%
7,Cc1ccccc1NC(=O)c1ccccc1,43.2% (active)
8,Cn1c2ccccc2c(=O)c2c(=O)n(Cc3ccco3)c(COc3ccccc3)nc21,17.5%
9,COc1ccc(-n2c(C)cc(C(=O)COC(=O)c3cc(OC)c(OC)cc3NC(=O)c3cccs3)c2C)cc1,1.08%
10,CSCc1ccc(C(=O)Nc2cc(C)cc(C)c2)cc1,1.95%
11,COc1ccc(/C=N/NC(=O)c2ccc(Cl)cc2)cc1COC(C)=O,-4.25%
12,COc1ccc(C(CC(=O)Nc2ccc(C)cc2)NC(=O)C(F)(F)F)cc1 (configuration not stated),-0.39%
13,O=C(Cc1cccc2ccccc12)NCCC1=CCCCC1,10.1%
14,CC(CC(=O)N1CCN(c2ccccc2)CC1)c1ccccc1 (configuration not stated),-11.3%
15,CC(NC(=S)Nc1ccc(S(N)(=O)=O)cc1)c1ccc2c(c1)OCO2 (configuration not stated),-4.33%
16,CCOC(=O)N1CCN(C(c2cccnc2)c2ccc3cccnc3c2O)CC1 (configuration not stated),-7.28%
17,COC(=O)C1=NNC2(c3ccc(C)cc3)C(=O)N(c3cccc(C)c3C)C(=O)C12 (configuration not stated),14.3%
18,Cc1cc(/C=C2/NC(=O)NC2=O)c(C)n1-c1cccnc1,-0.65%
19,CCN(CC)CCn1c(/N=C/c2cc(Br)ccc2O)nc2ccccc21,37.7% (active)
20,COc1ccccc1NC(=O)CCCc1c[nH]c2ccccc12,-7.92%
21,COc1cc(OC)c(-n2c(C)cc(C=O)c2C)cc1Cl,39.8% (active)
22,Cc1cccc(N=C2NN=C(c3c[nH]c4ccccc34)CS2)c1,5.95%
23,CCn1ncc(CNC(=O)C2(C)CC2(Br)Br)c1C (configuration not stated),9.74%
24,NS(=O)(=O)c1ccc(CCNC(=S)Nc2ccc(S(N)(=O)=O)cc2)cc1,1.53%
25,O=C1CCCC(O)=C1N=Nc1ccc2ncsc2c1,-3.17%

row,Structure (SMILES),inhibition of the nicotinamide effect
1,CCCN1C(=O)C(Cc2nc3ccccc3c(=O)n2-c2ccccc2)c2cc(C)ccc21 (configuration not stated),38.7% (active)
2,COc1ccc(NS(=O)(=O)c2ccc(NC(=S)NC(=O)/C=C/c3ccc(C)cc3)cc2)nn1,-1.4%
3,O=C(CN1C(=O)CCC1=O)Nc1ccc(S(=O)(=O)N2CCOCC2)cc1,-14.7%
4,Cc1cc(C)c(NC(=O)c2oc3ccccc3c2COc2ccccc2)c(C)c1,0.31%
5,Cc1cc(=O)[nH]c(SCC(N)=O)c1C#N,-13.6%
6,O=C(Cc1coc2ccc3ccccc3c12)NCc1cccs1,-1.99%
7,CC(C)(C)c1ccc(/C=C/C(=O)Nc2ncccn2)cc1,-2%
8,CCCn1c(=O)c2c(C(F)(F)F)cc(-c3cccs3)nc2n(CCC)c1=O,3.84%
9,CNC(=S)N1CCN(c2ccccn2)CC1,1.57%
10,Cc1cc(C(=O)NNC(=S)Nc2ccccc2C)cs1,4.51%
11,O=C(Nc1ccc2ccccc2c1)/C(=C\c1ccc2c(c1)OCO2)NC(=O)c1ccco1,2.64%
12,CCOc1ccc(S(=O)(=O)N(CC(=O)O)c2ccccc2)cc1,-6.31%
13,O=C(CSc1ccccn1)Nc1nc2c(ccc3ccccc32)s1,-4.27%
14,CC12CCC(C(=O)N(c3cccc(Cl)c3)C1=O)C2(C)C (configuration not stated),3.45%
15,COc1ccc(C)cc1NC(=O)C(OC(=O)c1cccc(S(=O)(=O)N(C)c2ccccc2)c1)c1ccccc1 (configuration not stated),-5.56%
16,CCc1cc(-c2n[nH]c(=S)n2CC(C)C)cs1,7.5%
17,Cc1ccc(SCCC(=O)NC(C(C)C)C(C)C)cc1,1.38%
18,Cc1ccc2c(CC(=O)NCc3cccs3)coc2c1,-1.73%
19,Cc1csc(NC(=S)Nc2cccc(Cl)c2)n1,-1.45%
20,O=c1nc2s/c(=C\c3ccco3)c(=O)n2nc1Cc1ccccc1,26.9% (active)
21,O=C1/C(=C\c2cccnc2)CN(Cc2ccccc2)C/C1=C\c1cccnc1,54.9% (active)
22,Cc1cccc(NC(=O)/C=C/c2ccc3c(c2)OCO3)n1,-5.25%
23,O=C1CC(c2cccc(Cl)c2)CC(O)=C1C=Nc1ccccc1 (configuration not stated),-1.47%
24,O=C(CCCN1C(=O)/C(=C/c2ccco2)SC1=S)Nc1ccccc1,4.28%
25,NS(=O)(=O)c1ccc(CNC(=O)c2ccc(Cl)cc2[N+](=O)[O-])cc1,3.9%

row,Structure (SMILES),inhibition of the nicotinamide effect
1,Cc1ccccc1C(OCCN(C)C)C1CCCCC1 (configuration not stated),-0.42%
2,O=C(Nc1cccc([N+](=O)[O-])c1)c1ccc2c(c1)OCO2,-0.87%
3,O=C1CC(c2ccccc2)CC(O)=C1C=NCCN1CCOCC1 (configuration not stated),70.8% (active)
4,Cc1cc(C)c(NC(=S)N2CCCC2C(=O)O)c(C)c1 (configuration not stated),-4.99%
5,NC(=O)c1ccccc1N=Cc1ccc2ccccc2c1,8.87%
6,COc1cc(OC)c(-n2cc(-c3ccc(Cl)cc3)[nH]c2=O)cc1Cl,-0.64%
7,COc1ccc(C2C(C(=O)N3CCN(c4ccc(OC)cc4)CC3)c3ccccc3C(=O)N2C)cc1 (configuration not stated),-6.01%
8,O=C(NCC1CCCO1)c1ccc2ccccc2n1 (configuration not stated),-8.01%
9,Cc1noc(/C=C/c2ccco2)c1S(=O)(=O)N1CCC(C(=O)Nc2ccc(Cl)cn2)CC1,10.7%
10,O=S(=O)(NCCSc1ccccn1)c1ccc(Cl)cc1,10.5%
11,CCCCCOc1ccc(/C=C/C(=O)NCCc2nc3ccccc3[nH]2)cc1OC,3.92%
12,COC(=O)/C(C#N)=C/c1occc1C,-5.74%
13,CC(C)Cc1nn2c(=O)cc(O)nc2s1,47.1% (active)
14,COc1ccc(CNc2ccc3c(c2)CCC3)cc1OC,-10.1%
15,CCN(CC)S(=O)(=O)c1cccc(-c2n[nH]c(=S)n2/N=C/c2ccc(C(=O)OC)cc2)c1,-2.04%
16,COC(=O)c1cn(C)c2ccc(S(=O)(=O)N3CC(C)CC(C)C3)cc2c1=O (configuration not stated),-19.7%
17,CCn1nc(C(=O)OCC(=O)N2c3ccccc3CC2C)c2ccccc2c1=O (configuration not stated),-14.7%
18,CC1CN(S(=O)(=O)c2ccc(C(=O)Nc3sccc3C(N)=O)cc2)CC(C)O1 (configuration not stated),0.65%
19,COc1cc(C(=O)NNC(=O)c2ccc(S(=O)(=O)N3CCCCC3)cc2)cc(OC)c1OC,-0.56%
20,CCN(CC)c1ccc([N+](=O)[O-])cc1C(=O)O,4.32%
21,Cn1c(=O)c(C(=O)Nc2ncccn2)c(O)c2ccccc21,-13.7%
22,O=C(NC(=O)c1ccccc1)NC(=O)c1ccccc1,-15.8%
